Where “and” joins values, the source holds several entries; their conditions need not be identical. Identical values can stand only once. Like-named read-outs stand apart in the source and are kept apart here.
Key:
[1] = normal mice, iv, cited from earlier work
[2] = biological target: Aβ plaques in postmortem human brain sections (Homo sapiens, UniProt P05067); experiment: In vitro autoradiography of postmortem human brain sections; format: binding
Method in brief: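 Frozen postmortem brains (confirmed CAA, AD, control) cut at 20 µm. Sections incubated 1 h with the 18F-labelled test compound in 40% ethanol. Washes: saturated Li2CO3 in 40% ethanol (2 min, twice), then 40% ethanol (2 min, once), then a 30 s water rinse. Dried sections exposed to film for 12–18 h; developed images digitized.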

[3] = biological target: Aβ plaques in CAA brain sections (Homo sapiens, UniProt P05067); experiment: Thioflavin S fluorescent staining of neighboring CAA occipital brain sections
Aβ plaques in CAA brain sections, sequence (P05067 672-711 limits assumed): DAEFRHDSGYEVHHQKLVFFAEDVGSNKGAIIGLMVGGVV
Method in brief: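 Brain sections fixed in 10% neutral buffered formalin for 1 hr. Autofluorescence quenched with 0.05% KMnO4, then bleached in 0.2% K2S2O5/0.2% oxalic acid. Stained 3–5 min with 0.025% thioflavin S in 40% ethanol, differentiated in 50% ethanol. Imaged by fluorescence microscopy with a CCD digital camera.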

[4] = biological target: Aβ plaques in postmortem AD brain homogenates (Homo sapiens, UniProt P05067); format: binding
Aβ plaques in postmortem AD brain homogenates, sequence (P05067 672-711 limits assumed): as above

Aβ plaques in postmortem human brain sections, sequence (P05067 672-711 limits assumed): as above

CNc1ccc(/C=C/c2ccc(OCCOCCOCC[18F])nc2)cc1 [[^18F]5, [^18F]florbetapir f 18]
Biodistribution, Blood ([1]; 2 min post injection): 3.14 ± 0.69 % dose/gram | Biodistribution, Bone ([1]; 2 min post injection): 1.43 ± 0.09 % dose/gram | Biodistribution, Brain (brain uptake) ([1]; 2 min post injection): 7.8 % dose/gram and 7.77 ± 1.70 % dose/gram | Biodistribution, Kidney ([1]; 2 min post injection): 10.9 ± 2.63 % dose/gram | Biodistribution, Liver ([1]; 2 min post injection): 21.5 ± 1.07 % dose/gram | Biodistribution, Muscle ([1]; 2 min post injection): 1.06 ± 0.39 % dose/gram | Biodistribution, Blood ([1]; 30 min post injection): 2.80 ± 0.44 % dose/gram | Biodistribution, Bone ([1]; 30 min post injection): 1.22 ± 0.17 % dose/gram | Biodistribution, Brain ([1]; 30 min post injection): 1.59 ± 0.22 % dose/gram | Biodistribution, Kidney ([1]; 30 min post injection): 6.31 ± 0.58 % dose/gram | Biodistribution, Liver ([1]; 30 min post injection): 12.9 ± 0.72 % dose/gram | Biodistribution, Muscle ([1]; 30 min post injection): 1.78 ± 0.34 % dose/gram | Autoradiographic labeling of brain sections ([2]; AD brain sections): labeled intensely | Autoradiographic labeling of brain sections ([2]; healthy control (HC) brain sections): very low labeling

thioflavin S
Fluorescent staining of brain sections compared with [18F]8a autoradiography [3]: same labeling of the major blood vessels

CNc1ccc(/C=C/c2ccc(OCCOCCOCCOCCOCCOCC(COCCOCCOCCOCCOCCOc3ccc(/C=C/c4ccc(NC)cc4)cn3)OCCF)nc2)cc1 [Compound 8b]
Ki [4]: 3.24 nM

CNc1ccc(/C=C/c2ccc(OCCOCCOCCOCCOCCOCCOCC(COCCOCCOCCOCCOCCOCCOc3ccc(/C=C/c4ccc(NC)cc4)cn3)OCCF)nc2)cc1 [Compound 8c]
Ki [4]: 7.71 nM
